Data from ChEMBL document CHEMBL1123757, “Selective thromboxane synthetase inhibitors and antihypertensive agents. New derivatives of 4-hydrazino-5H-pyridazino[4,5-b]indole, 4-hydrazinopyridazino[4,5-a]indole, and related compounds” (J Med Chem, 1987).

Assays:
Rattus norvegicus [1] = assay: Antihypertensive activity in spontaneously hypertensive rats (SHR) measured by percentage fall in cardiac rhythm (CR) at 50 mg/kg administered intraperitoneally at 24 h; format: functional, Heart; settings: route intraperitoneal
Outline: (§1)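 Conscious SHR (Okamoto strain), 8 weeks old, male and female, 300–350 g, systolic BP ≥190 mmHg, CR 400–650 beats/min. Given ip or po at 2.5 mL/kg in normal saline or saline with 0.2% (carboxymethyl)cellulose and 1.0% Tween 80. Tail AP and CR recorded by mechanical transduction at 1, 3, 5 and 24 h, five animals per dose. Effect expressed as % fall versus control.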

Homo sapiens [2] = organism: Homo sapiens; assay: In vitro inhibition of platelet aggregation induced by ADP-II (PRP incubated for 60 minutes at 37 degree C) at 5e-6 M; format: functional
Outline: (§2)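 Human venous blood anticoagulated with 3.8% sodium citrate (1:9). PRP from centrifugation at 800 rpm for 10 min at room temperature. Count adjusted with PPP to […]. Compound in saline with 10% ethylene glycol is added to PRP and incubated at 37 °C before the agonist. Agonists: ADP 2×10^-5 M, AA 0.6 mM, PGH2 2.8 μM, adrenaline 0.6 μM. Born absorbance aggregometry; n = 5.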

Homo sapiens [3] = organism: Homo sapiens; assay: In vitro inhibition of platelet aggregation induced by AA (PRP incubated for 60 minutes at 37 degree C) at 5e-6 M;No significance; format: functional; outline: as §2
Homo sapiens [4] = organism: Homo sapiens; assay: In vitro inhibition of platelet aggregation induced by ADP-II (PRP incubated for 5 minutes at 37 degree C) at 10e-6 M; format: functional; outline: as §2
Cavia porcellus [5] = assay: Effect on thromboxane synthetase activity on ex vivo platelet aggregation induced by TXB2 at 100 mg/kg expressed as percent increase; format: functional
Outline: (§3)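 Fasted male or female guinea pigs (250–300 g, five per group) dosed orally in normal saline or saline with 0.2% (carboxymethyl)cellulose/1.0% Tween 80; controls given vehicle. Under ether, cardiac blood collected into 3.8% citrate. PRP adjusted to […] and aggregation induced by ADP (second wave) or AA, read by absorbance aggregometry. PGE2 and TXB2 measured by RIA.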

Cavia porcellus [6] = assay: Ex vivo inhibition of platelet aggregation induced by AA at 100 mg/kg; format: functional; outline: as §3
Cavia porcellus [7] = assay: Ex vivo inhibition of platelet aggregation induced by ADP-II at 100 mg/kg; format: functional; outline: as §3
[8] = target: T1, Thromboxane-A synthase (Homo sapiens) (UniProt P24557); assay: Effect on thromboxane synthetase activity on in vitro platelet aggregation induced by AA at 10e -5 M expressed as percent inhibition of TXB2
T1 sequence (whole entry): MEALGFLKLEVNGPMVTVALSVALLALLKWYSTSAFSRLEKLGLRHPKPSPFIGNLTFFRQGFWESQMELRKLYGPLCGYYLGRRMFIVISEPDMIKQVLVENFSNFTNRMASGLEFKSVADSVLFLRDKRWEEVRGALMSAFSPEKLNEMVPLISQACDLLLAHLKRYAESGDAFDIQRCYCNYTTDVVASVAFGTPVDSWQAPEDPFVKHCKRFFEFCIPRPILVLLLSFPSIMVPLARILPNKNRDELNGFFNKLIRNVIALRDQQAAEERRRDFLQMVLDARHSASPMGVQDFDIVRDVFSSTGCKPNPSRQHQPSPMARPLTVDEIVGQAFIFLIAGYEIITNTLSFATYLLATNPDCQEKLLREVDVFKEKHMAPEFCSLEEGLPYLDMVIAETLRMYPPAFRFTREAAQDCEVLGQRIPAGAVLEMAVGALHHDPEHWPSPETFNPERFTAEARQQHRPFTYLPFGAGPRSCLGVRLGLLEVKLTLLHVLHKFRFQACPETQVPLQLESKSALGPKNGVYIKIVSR

Homo sapiens [9] = organism: Homo sapiens; assay: In vitro inhibition of platelet aggregation induced by PGH-2 (PRP incubated for 60 minutes at 37 degree C) at 10e-5 M; format: functional; settings: 1 h; outline: as §2
[10] = Effect on thromboxane synthetase activity on in vitro platelet aggregation induced by AA at 10e -5 M expressed as percent increase in PGE-2; format: functional, Homo sapiens
Outline: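 Human citrated PRP adjusted to 200 000 […], compound at 10^-5 M final in saline/10% ethylene glycol, incubated at 37 °C. Aggregation induced with arachidonic acid 0.6 mM and read by Born absorbance aggregometry. PGE2 and TXB2 in the aggregated samples measured by radioimmunoassay. n = 5.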

Rattus norvegicus [11] = assay: Antihypertensive activity in spontaneously hypertensive rats (SHR) measured by percentage fall in cardiac rhythm (CR) at 50 mg/kg administered intraperitoneally at 5 h; format: functional, Heart; settings: route intraperitoneal; outline: as §1
Rattus norvegicus [12] = assay: Antihypertensive activity in spontaneously hypertensive rats (SHR) measured by percentage fall in arterial pressure (AP) at 50 mg/kg administered intraperitoneally at 24 h; format: functional, Artery; settings: route intraperitoneal
Outline: (§4)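 Unanesthetized Okamoto-strain SHR, male and female, 8 weeks old, 300–350 g, systolic pressure ≥190 mmHg, heart rate 400–650 beats/min; five animals per dose. Given ip at 2.5 mL/kg, dissolved or suspended in normal saline or saline with 0.2% (carboxymethyl)cellulose and 1.0% Tween 80. Tail AP and CR recorded by mechanical transduction at set times; reported as percentage fall from control.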

Rattus norvegicus [13] = assay: Antihypertensive activity in spontaneously hypertensive rats (SHR) measured by percentage fall in arterial pressure (AP) at 50 mg/kg administered intraperitoneally at 3 h; format: functional, Artery; settings: route intraperitoneal; outline: as §4
Homo sapiens [14] = organism: Homo sapiens; assay: In vitro inhibition of platelet aggregation induced by ADP-II (PRP incubated for 5 minutes at 37 degree C) at 10e-5 M; format: functional; outline: as §2
Rattus norvegicus [15] = assay: Antihypertensive activity in spontaneously hypertensive rats (SHR) measured by percentage fall in arterial pressure (AP) at 50 mg/kg administered intraperitoneally at 5 h; format: functional, Artery; settings: route intraperitoneal; outline: as §4
Homo sapiens [16] = organism: Homo sapiens; assay: In vitro inhibition of platelet aggregation induced by DD (PRP incubated for 5 minutes at 37 degree C) at 10e-5 M; format: functional; outline: as §2
Homo sapiens [17] = organism: Homo sapiens; assay: In vitro inhibition of platelet aggregation induced by ADP-II (PRP incubated for 60 minutes at 37 degree C) at 10e-5 M; format: functional; settings: 1 h; outline: as §2
Cavia porcellus [18] = assay: Effect on thromboxane synthetase activity on ex vivo platelet aggregation induced by PGE-2 at 100 mg/kg expressed as percent increase; format: functional; outline: as §3
Homo sapiens [19] = organism: Homo sapiens; assay: Inhibition of platelet aggregation induced by AA (PRP incubated for 60 minutes at 37 degree C) at 10e-5 M; format: functional; settings: 1 h; outline: as §2
Rattus norvegicus [20] = assay: Antihypertensive activity in spontaneously hypertensive rats (SHR) measured by percentage fall in cardiac rhythm (CR) at 50 mg/kg administered intraperitoneally at 3 h; format: functional, Heart; settings: route intraperitoneal; outline: as §1
Rattus norvegicus [21] = assay: Antihypertensive activity in spontaneously hypertensive rats (SHR) measured by percentage fall in cardiac rhythm (CR) at 5 mg/kg administered intraperitoneally at 5 h;No significance; format: functional, organism-based; design: dose 5 mg/kg; settings: Heart; outline: as §1
Rattus norvegicus [22] = assay: Antihypertensive activity in spontaneously hypertensive rats (SHR) measured by percentage fall in arterial pressure (AP) at 1 mg/kg administered intraperitoneally at 3 h;No significance; format: functional, organism-based; design: dose 1 mg/kg; settings: Artery; outline: as §4
Homo sapiens [23] = organism: Homo sapiens; assay: In vitro inhibition of platelet aggregation induced by ADP-II (PRP incubated for 5 minutes at 37 degree C) at 10e-5 M; No significance; format: functional; outline: as §2
Rattus norvegicus [24] = assay: Antihypertensive activity in spontaneously hypertensive rats (SHR) measured by percentage fall in cardiac rhythm (CR) at 25 mg/kg administered perorally at 24 h;No significance; format: functional, organism-based; design: dose 25 mg/kg; settings: Heart; outline: as §1
Rattus norvegicus [25] = assay: Antihypertensive activity in spontaneously hypertensive rats (SHR) measured by percentage fall in cardiac rhythm (CR) at 25 mg/kg administered perorally at 5 h;No significance; format: functional, organism-based; design: dose 25 mg/kg; settings: Heart; outline: as §1
Homo sapiens [26] = organism: Homo sapiens; assay: No significance in vitro inhibition of platelet aggregation induced by ADP-II (PRP incubated for 60 minutes at 37 degree C) at 10e-5 M;No significance; format: functional; outline: as §2
Rattus norvegicus [27] = assay: Antihypertensive activity in spontaneously hypertensive rats (SHR) measured by percentage fall in arterial pressure (AP) at 1 mg/kg administered intraperitoneally at 5 h;No significance; format: functional, organism-based; design: dose 1 mg/kg; settings: Artery; outline: as §4
Rattus norvegicus [28] = assay: Antihypertensive activity in spontaneously hypertensive rats (SHR) measured by percentage fall in arterial pressure (AP) at 1 mg/kg administered intraperitoneally at 24 h;No significance; format: functional, organism-based; design: dose 1 mg/kg; settings: Artery; outline: as §4
Homo sapiens [29] = organism: Homo sapiens; assay: In vitro inhibition of platelet aggregation induced by AA (PRP incubated for 60 minutes at 37 degree C) at 10e-5 M; No significance; format: functional; outline: as §2
Homo sapiens [30] = organism: Homo sapiens; assay: In vitro inhibition of platelet aggregation induced by […] (PRP incubated for 5 minutes at 37 degree C) at 10e-5 M; No significance; format: functional
Rattus norvegicus [31] = assay: Antihypertensive activity in spontaneously hypertensive rats (SHR) measured by percentage fall in cardiac rhythm (CR) at 5 mg/kg administered intraperitoneally at 24 h;No significance; format: functional, organism-based; design: dose 5 mg/kg; settings: Heart; outline: as §1
Rattus norvegicus [32] = assay: Antihypertensive activity in spontaneously hypertensive rats (SHR) measured by percentage fall in arterial pressure (AP) at 25 mg/kg administered intraperitoneally at 24 h; No significance; format: functional, organism-based; design: dose 25 mg/kg; settings: Artery; outline: as §4

Oc1[nH]ncc2c3cc(OCc4ccccc4)ccc3nc1-2
Decrease in CR (Rattus norvegicus [1]): 9%
Inhibition (Homo sapiens [2]): 80%
inhibition (Homo sapiens [3]): No significant values
inhibition at 1 µM (Homo sapiens [4]): 40%
inhibition in vivo at 100 mg/kg (Cavia porcellus [5]): 50%
inhibition in vivo at 100 mg/kg (Cavia porcellus [6]): 100%
inhibition in vivo at 100 mg/kg (Cavia porcellus [7]): 100%
Inhibition % [8]: 50%
inhibition at 10 µM (Homo sapiens [9]): 100%
Increase [10]: 270%
Decrease in CR (Rattus norvegicus [11]): 15%
Decrease in AP (Rattus norvegicus [12]): 7%
Decrease in AP (Rattus norvegicus [13]): 12%
inhibition at 10 µM (Homo sapiens [14]): 60%
Decrease in AP (Rattus norvegicus [15]): 13%
inhibition at 10 µM (Homo sapiens [16]): 100%
inhibition at 10 µM (Homo sapiens [17]): 100%
Increase (Cavia porcellus [18]): 30%
inhibition at 10 µM (Homo sapiens [19]): 100%
Decrease in CR (Rattus norvegicus [20]): 10%

NNc1[nH]ncc2c3cc(OCc4ccccc4)ccc3nc1-2
Decrease in CR (Rattus norvegicus [21]): No significant values
Decrease in AP (Rattus norvegicus [22]): No significant values
inhibition (Homo sapiens [23]): No significant values
Decrease in CR (Rattus norvegicus [24]): No significant values
Decrease in CR (Rattus norvegicus [25]): No significant values
inhibition (Homo sapiens [26]): No significant values
Decrease in AP (Rattus norvegicus [27]): No significant values
Decrease in AP (Rattus norvegicus [28]): No significant values
inhibition (Homo sapiens [29]): No significant values
inhibition (Homo sapiens [30]): No significant values
Decrease in CR (Rattus norvegicus [31]): No significant values
Decrease in AP (Rattus norvegicus [32]): No significant values
